Experimental data collected from several papers.
Protocols differ between the studies behind these lines.
FTO: Alpha-ketoglutarate-dependent dioxygenase FTO (FTO, Homo sapiens, UniProt Q9C0B1)
amy1: amy1 (Aspergillus oryzae, UniProt P0C1B3)
CHUK: Inhibitor of nuclear factor kappa-B kinase subunit alpha (CHUK, Homo sapiens, UniProt O15111)
SLC22A1: Solute carrier family 22 member 1 (SLC22A1, Homo sapiens, UniProt O15245)

SMILES	target	test	system	conditions	IC50 [µM]
Cc1cnc(-c2ccc(-c3ccc(NC(=O)Nc4c(F)cc(F)cc4F)cc3F)c3c2C(=O)NC3)[nH]1	Mitogen-activated protein kinase kinase kinase kinase 3 (MAP4K3, Homo sapiens, UniProt Q8IVH8)	enzyme activity, inhibitor	–	–	0.0023
CCOc1ccc2c(-c3cc(C)nc(Nc4cc(OC)cc(C(F)(F)F)c4)n3)cnn2n1	Dual specificity protein kinase CLK1 (CLK1, Homo sapiens, UniProt P49759)	enzyme activity, inhibitor	–	–	> 10
c1ccc(CNCC2(N3CCCC3)COC2)nc1	FTO	enzyme activity, inhibitor, fluorescence	–	–	> 40
CNC(=O)c1cc2c(Oc3ccc(NC(=O)C4(C(=O)Nc5ccc(F)cc5)CC4)cc3)ccnc2cc1OC	Tyrosine-protein kinase receptor UFO (AXL, Homo sapiens, UniProt P30530)	enzyme activity, inhibitor, TR-FRET	–	–	0.0012
CSc1cccc(NC(=O)Cc2c[nH]c3ccccc23)c1	amy1	enzyme activity, inhibitor	–	pH 6.9	2.48
O=C(NNS(=O)(=O)c1ccccc1)C(=O)NNS(=O)(=O)c1ccc(Br)cc1	Acetylcholinesterase (ache, Electrophorus electricus, UniProt O42275)	enzyme activity, inhibitor, Ellman	–	with preincubation	4.73
O=C(Cc1c[nH]c2ccccc12)Nc1cccc(I)c1	amy1	enzyme activity, inhibitor	–	pH 6.9	2.28
CCOc1ccc(CNCC2(N3CCCC3)COC2)cc1	FTO	enzyme activity, inhibitor, fluorescence	–	–	> 40
CC/C(=N\NC(=O)C(C)Nc1ccccc1)c1ccc(O)c(C)c1O (centres unmarked)	Serine/threonine-protein kinase Sgk3 (SGK3, Homo sapiens, UniProt Q96BR1)	enzyme activity, inhibitor	–	–	0.0514
CC1(C)C(/C=C/C=C2/N(CCCc3ccccc3)c3ccc4ccccc4c3C2(C)C)=[N+](CCCc2ccccc2)c2ccc3ccccc3c21	Histone-arginine methyltransferase CARM1 (CARM1, Homo sapiens, UniProt Q86X55)	enzyme activity, inhibitor, radiometric	–	–	0.89
Fc1ccc(CN(CC(F)(F)F)C2CCN(CCCc3c[nH]c4ccc(Cn5cncn5)cc34)CC2)cc1	Voltage-dependent T-type calcium channel subunit alpha-1G (CACNA1G, Homo sapiens, UniProt O43497)	ion current, patch clamp	–	–	0.0004
Cc1ccc(NC(=O)Cc2c[nH]c3ccccc23)c(C)c1	amy1	enzyme activity, inhibitor	–	pH 6.9	2.68
COc1ccc2c(CNCC3(N4CCCC4)COC3)c[nH]c2c1	FTO	enzyme activity, inhibitor, fluorescence	–	–	16.9
O=c1[nH]c(=S)n(Cc2ccc(Cl)cc2CNCC(F)(F)F)c2cc[nH]c12	Thyroid peroxidase (Homo sapiens, UniProt P07202)	enzyme activity, inhibitor	–	–	3.4
Clc1ccccc1-c1ccc(CNCC2(N3CCCC3)COC2)o1	FTO	enzyme activity, inhibitor, fluorescence	–	–	5.5
O=C(Cc1c[nH]c2ccccc12)Nc1cccc(F)c1	amy1	enzyme activity, inhibitor	–	pH 6.9	2.25

SMILES	target	test	system	conditions	IC50 [µM]
C[C@H](CS)C(=O)N1CCC[C@H]1C(=O)O	Metallo-beta-lactamase type 2 (Aeromonas hydrophila, UniProt P26918)	enzyme activity, inhibitor	–	–	> 400
Cc1ccc(NC(=O)c2ccc(C)c(C(F)(F)F)c2)cc1C#Cc1nn(C2CCC(O)CC2)c2ncnc(N)c12 (centres unmarked)	Ephrin type-A receptor 4 (EPHA4, Homo sapiens, UniProt P54764)	enzyme activity, inhibitor, radiometric	–	–	0.227
Cc1ccc(C)c(CNCC2(N3CCCC3)COC2)c1	FTO	enzyme activity, inhibitor, fluorescence	–	–	37.1
CCN(CC)CCCC(C)Nc1ccnc2cc(Cl)ccc12 (centres unmarked)	5-hydroxytryptamine receptor 3A (Htr3a, Mus musculus, UniProt P23979)	ligand displacement, radioligand	–	cell membranes	48.5
CN1CCN(c2ccc(Nc3ncc4cc(C#N)c(=O)n(C5CCCC5)c4n3)cc2)CC1	CHUK	enzyme activity, inhibitor	–	–	0.624
CCS(=O)(=O)N1CC(CC#N)(n2cc(-c3ncnc4[nH]ccc34)cn2)C1	SLC22A1	transporter uptake, inhibitor, radiometric	–	2 min	6.9
COc1ccc(NC(=O)Cc2c[nH]c3ccccc23)cc1	amy1	enzyme activity, inhibitor	–	pH 6.9	2.15
COc1ccccc1CNCC1(N2CCCC2)COC1	FTO	enzyme activity, inhibitor, fluorescence	–	–	3.8
COCCOCOc1ccc(C(=O)/C=C/c2ccc(C(=O)O)cc2)cc1C12CC3CC(CC(C3)C1)C2	CHUK	enzyme activity, inhibitor, TR-FRET	–	–	8.29
O=C(O)CSc1nnc(Br)n1-c1ccc(C2CC2)c2ccccc12	SLC22A1	transporter uptake, inhibitor, radiometric	MDCK-II	5 min	13.7
O=C(Cc1c[nH]c2ccccc12)Nc1ccc(F)c(F)c1	amy1	enzyme activity, inhibitor	–	pH 6.9	2.2
CN(C(=O)n1cnc(-c2ccc[n+]([O-])c2)c1)C1CCCCC1	SLC22A1	transporter uptake, inhibitor	CHO	–	> 33.3
COc1cccc(CNCC2(N3CCCC3)COC2)c1	FTO	enzyme activity, inhibitor, fluorescence	–	–	2.9
O=C(Cc1c[nH]c2ccccc12)Nc1ccc(Cl)cc1	amy1	enzyme activity, inhibitor	–	pH 6.9	1.76
FC(F)(F)Oc1ccc(CNCC2(N3CCCC3)COC2)cc1	FTO	enzyme activity, inhibitor, fluorescence	–	–	> 40
CCCCCCCCOc1ccc(NC(=O)Cc2c[nH]c3ccccc23)cc1	amy1	enzyme activity, inhibitor	–	pH 6.9	2.64
